Screening data (PubChem BioAssay)
Most compounds without a hit are left out; they make up all but 5.8% or so of the library.
Pf Dd2 inh – P. falciparum Dd2 growth inhibition; SYBR Green, 72 h; hits give low values; activity change, % at 10 µM; 94,000 compounds, 2.3% hits; AID 1159554; in the data active = activity change below about -80%; inconclusive = no clear call, values can overlap the other calls
IDH1 R132H inh – IDH1 R132H (human) inhibition | O75874 | inhibition, % at 10 µM | IDH1 R132H reductase, diaphorase/resazurin fluorescence, 60 min | 70,000 compounds, 0.18% hits; in the data active = inhibition above about 34%; inconclusive = no clear call, values can overlap the other calls; inactive = below about 11%;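 also: 0% = DMSO and 100% = no enzyme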
Target sequence (O75874 whole entry R132H): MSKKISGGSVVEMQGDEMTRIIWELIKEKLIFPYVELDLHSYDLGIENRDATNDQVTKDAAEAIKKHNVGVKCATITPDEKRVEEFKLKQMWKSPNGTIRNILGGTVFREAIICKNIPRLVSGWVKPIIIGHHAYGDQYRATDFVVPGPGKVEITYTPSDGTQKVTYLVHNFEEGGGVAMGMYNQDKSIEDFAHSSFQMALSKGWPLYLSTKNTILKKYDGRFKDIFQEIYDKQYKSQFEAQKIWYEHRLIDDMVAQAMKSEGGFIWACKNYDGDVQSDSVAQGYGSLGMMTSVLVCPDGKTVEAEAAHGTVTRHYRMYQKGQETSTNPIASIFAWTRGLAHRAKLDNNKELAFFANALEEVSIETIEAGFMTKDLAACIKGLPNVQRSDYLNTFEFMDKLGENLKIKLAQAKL
GASC1 inh – blocks human GASC-1 (KDM4C) demethylase activity; GST-KDM4C 2-372, H3K9me3 peptide, LANCE TR-FRET; inhibition, % at 12.5 µM; 96,000 compounds, 0.15% hits; AID 720574;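 active = mean replicate inhibition above about 25%, with at least 55% of replicates also reaching it, limit read from the data, passing the limit was not always enough; inconclusive = only one of those two conditions met; inactive = neither condition met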
Target sequence (Q9H3R0 2-372 limits assumed): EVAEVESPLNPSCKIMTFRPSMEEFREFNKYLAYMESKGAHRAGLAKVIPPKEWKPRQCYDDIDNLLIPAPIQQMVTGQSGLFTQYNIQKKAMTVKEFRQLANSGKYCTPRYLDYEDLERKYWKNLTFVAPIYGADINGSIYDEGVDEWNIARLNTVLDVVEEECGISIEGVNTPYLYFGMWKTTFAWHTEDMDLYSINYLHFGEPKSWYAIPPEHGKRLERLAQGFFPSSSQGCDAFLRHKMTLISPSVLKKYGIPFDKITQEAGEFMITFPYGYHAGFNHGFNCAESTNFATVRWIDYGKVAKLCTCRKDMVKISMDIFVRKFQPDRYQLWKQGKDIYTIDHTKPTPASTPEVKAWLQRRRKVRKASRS
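System: N-terminal GST-fused human GASC-1 (KDM4C) fragment, residues 2-372 / Amount: 10 nM GST-KDM4C in enzyme reaction / Also added: H3K9me3 peptide with Fe(II)/2OG / Times: 30 min demethylation and 1 h detection at room temperature / Signal: LANCE TR-FRET / Read-out basis: Fall in 671/618 emission ratio as inhibition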
T cruzi growth-1 – T. cruzi proliferation inhibition | T. cruzi beta-gal in NIH3T3, GalScreen luminescence, 90 h | inhibition, % at 8.34 µM | 77,000 compounds, 5.9% hits | AID 624255;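 active = mean inhibition above about 93%, with at least 55% of replicates each passing it, limit read from the data, passing the limit was not always enough; inconclusive = only one of those two conditions holds; inactive = neither condition holds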
T cruzi growth-2 – inhibitors of T. cruzi proliferation; shares compounds with T cruzi growth-1; T. cruzi beta-gal in NIH3T3, GalScreen luminescence, 90 h; inhibition, % at 8.35 µM; 5,600 compounds, 72% hits; AID 651739;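 active = mean replicate inhibition above about 95% and at least 55% of replicates individually reaching it, limit read from the data; inconclusive = only one of the two criteria is met; inactive = neither criterion is met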
T cruzi growth-3 – Trypanosoma cruzi proliferation inhibition. shares compounds with T cruzi growth-1. T. cruzi beta-gal in NIH3T3, GalScreen luminescence, 90 h. 5,600 compounds, 21% hits. inhibition, % at 2.09 µM;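 active = mean inhibition above about 95%, with at least 55% of replicates also reaching it, limit read from the data; inconclusive = meets just one of the two conditions; inactive = meets neither condition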;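 also: plate controls were neutral control median for no effect and positive control median for full effect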
3T3 cytotox – NIH/3T3 (mouse) viability loss; NIH/3T3 viability, CellTiter-Glo ATP luminescence, 90 h; cytotoxicity (signal decrease), % at 8.35 µM; AID 651742; shares compounds with T cruzi growth-1; 5,600 compounds, 14% hits;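 active = mean signal decrease across replicates above about 35% based on untreated-well scatter, with enough replicates individually passing, limit read from the data; inconclusive = no rule stated though some were filed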;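 also: 0% = median of neutral control wells and 100% = median of positive control wells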
3T3 cytotox 2 – kills mouse NIH/3T3 fibroblasts; NIH/3T3 viability, CellTiter-Glo ATP luminescence, 90 h; AID 651744; inhibition, % at 24.9 µM; 5,600 compounds, 56% hits; shares compounds with T cruzi growth-1;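 active = mean loss of cell viability signal at or above a set limit, and enough replicates individually reaching it; inconclusive = meets only the mean limit or only the replicate share; inactive = meets neither condition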;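 also: 0% = median of neutral control wells and 100% = median of positive control wells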
* hit, by the source's call; ? = inconclusive; · = no result shown.

SMILES | Pf Dd2 inh | IDH1 R132H inh | GASC1 inh | T cruzi growth-1 | T cruzi growth-2 | T cruzi growth-3 | 3T3 cytotox | 3T3 cytotox 2
C/C=C/c1ccc2c(c1)O[C@@H](CN(C)Cc1ccc(F)cc1)[C@H](C)CN([C@H](C)CO)S2(=O)=O | -51.9 | 0.1 | 0.4 | 118.7* | 97.9* | 110.2* | 51.6* | 105.4*
COc1cccc(C(=O)NC2(C(F)(F)F)C(=O)N(CC3CCCO3)C3=C2C(=O)CC(C)(C)C3)c1 (configuration not stated) | · | -0.4 | · | · | · | · | · | ·
COc1cccc(-c2ccc3c(c2)[C@H]2[C@H](CCN2C(=O)C2CCOCC2)[C@H](CO)N3)c1 | -24.1 | · | -2.0 | ? | 103.0* | 65.4 | 3.2 | 20.1
C[C@H]1CN([C@@H](C)CO)S(=O)(=O)c2ccc(C#Cc3ccccn3)cc2O[C@H]1CN(C)Cc1cccc(F)c1 | -73.9 | -4.2 | 1.8 | 125.2* | 108.5* | 82.7 | -10.1 | -13.3
CCC(=O)N1CCCCN2[C@H](C1)[C@@H](c1ccc(C#Cc3ccccc3)cc1)[C@@H]2CO | -5.5 | · | 0.4 | 94.4 | · | · | · | ·
CCn1c(SCC(=O)Nc2ccccc2C(F)(F)F)nnc1-c1cccc(C)c1 | · | 0.1 | · | · | · | · | · | ·
C[C@@H]1CCCCO[C@@H](CN(C)S(=O)(=O)c2cccs2)[C@@H](C)CN([C@@H](C)CO)C(=O)c2cc(NC(=O)Nc3ccc(F)cc3)ccc2O1 | -35.4 | 0.6 | 0.0 | 27.0 | · | · | · | ·
C[C@H]1CN([C@@H](C)CO)C(=O)c2cc(C#Cc3ccccc3)cnc2O[C@@H]1CN(C)C(=O)CCN1CCCCC1 | -52.0 | -0.5 | -3.8 | 26.2 | · | · | · | ·
COc1cc(C2c3c(cc(OC)c(O)c3O)CC(CO)C2CO[C@@H]2O[C@H](C(=O)O)[C@@H](O)[C@H](O)[C@H]2O)cc(OC)c1O (some centres not stated) | · | -1.0 | · | · | · | · | · | ·
C[C@@H]1CCCCO[C@H](CN(C)Cc2ccc3c(c2)OCO3)[C@H](C)CN([C@H](C)CO)C(=O)c2cc(NC(=O)NC3CCCCC3)ccc2O1 | · | · | -0.9 | 107.1* | 108.5* | 90.8 | 3.3 | 104.4*
O=C(Nc1ccc(C(F)(F)F)cc1)Nc1ccc2c(c1)[C@@H]1C[C@H](CC(=O)N3CCc4ccccc4C3)O[C@H](CO)[C@@H]1O2 | -55.9 | 0.0 | 1.2 | 118.6* | 91.6 | 122.4* | 8.1 | -9.5
COCc1nc2ccccc2n1CCOc1ccc(Cl)cc1 | · | -0.7 | · | · | · | · | · | ·
C[C@H]1CN([C@@H](C)CO)C(=O)Cc2cc(NC(=O)C3CCCCC3)ccc2O[C@H]1CN(C)Cc1ccncc1 | -7.7 | 2.4 | 0.8 | 21.0 | · | · | · | ·
Cc1ccc(C)c(-c2csc(N)c2C#N)c1 | · | -0.4 | · | · | · | · | · | ·
COc1cccc(S(=O)(=O)Nc2ccc3c(c2)[C@@H]2C[C@H](CC(=O)NCc4ccccc4F)O[C@@H](CO)[C@@H]2O3)c1 | -79.5 | -0.2 | 7.1 | 70.8 | · | · | · | ·
Cc1ccc(-n2c(SCC(=O)Nc3ccc(Cl)cc3C)nnc2-c2ccccc2)cc1 | · | 0.5 | · | · | · | · | · | ·
CC(C)CC#Cc1ccc2c(c1)O[C@H](CN(C)Cc1ccccn1)[C@@H](C)CN([C@H](C)CO)S2(=O)=O | -56.7 | -0.6 | 1.6 | 124.4* | 106.4* | 93.8 | 22.3 | 106.1*
O=C(C[C@@H]1CC[C@@H]2[C@H](COC[C@H](O)CN2C(=O)Nc2ccc3c(c2)OCO3)O1)N1CCN(c2ccccc2)CC1 | 3.0 | · | 3.2 | · | · | · | · | ·
COc1ccc(NC(=O)N(C)C[C@H]2Oc3cc(C#CCC(C)C)ccc3S(=O)(=O)N([C@@H](C)CO)C[C@H]2C)cc1 | -55.2 | -1.5 | · | 100.2* | 107.7* | 72.9 | -18.3 | 58.1*
CC(=O)O[C@@H]1CC[C@@]2(C)C(CC[C@@H](C)[C@]23Cc2c(O)cc4c(c2O3)CNC4=O)C1(C)C (some centres not stated) | · | 2.5 | · | · | · | · | · | ·
COCC#Cc1ccc2c(c1)O[C@@H](CN(C)Cc1ccncc1)[C@H](C)CN([C@H](C)CO)S2(=O)=O | -4.1 | -2.6 | 5.6 | 109.2* | 99.9* | 91.4 | 11.5 | 63.0*
CCCC#Cc1ccc2c(c1)O[C@H](CN(C)C(=O)C1CCC1)[C@@H](C)CN([C@H](C)CO)S2(=O)=O | -41.1 | -0.2 | 1.8 | ? | ? | 41.7 | -10.7 | 4.2
C[C@@H]1CN([C@@H](C)CO)C(=O)Cc2cc(NS(=O)(=O)c3ccc(Cl)cc3)ccc2O[C@H]1CN(C)Cc1ccc2c(c1)OCO2 | -12.7 | 0.0 | 0.7 | 78.4 | · | · | · | ·
O=C(C[C@@H]1CC[C@H]2[C@@H](COC[C@@H](O)CN2Cc2cccc(-c3ccncc3)c2)O1)N1CCCCC1 | -10.7 | · | -0.1 | 63.1 | · | · | · | ·
O=C(CC1(O)C(=O)N(Cc2ccccc2)c2ccc(Br)cc21)c1ccccc1[N+](=O)[O-] (configuration not stated) | · | 0.3 | · | · | · | · | · | ·
SMILES | Pf Dd2 inh | IDH1 R132H inh | GASC1 inh | T cruzi growth-1 | T cruzi growth-2 | T cruzi growth-3 | 3T3 cytotox | 3T3 cytotox 2
N#Cc1ccccc1CSc1nc2ccc(NC(=O)c3ccc(F)cc3)cc2s1 | · | 0.5 | · | · | · | · | · | ·
CCn1c(SCC(=O)Nc2ccc(C(N)=O)cc2)nnc1-c1ccc(F)cc1 | · | 0.2 | · | · | · | · | · | ·
C[C@@H]1CN([C@H](C)CO)S(=O)(=O)c2ccc(C#Cc3ccccn3)cc2O[C@H]1CN(C)Cc1cccc(F)c1 | -28.0 | 0.9 | -10.6 | 121.2* | 103.0* | 85.9 | ? | 80.8*
C[C@H](CO)N1C[C@H](C)[C@@H](CN(C)Cc2ccc3c(c2)OCO3)Oc2cc(C#CCN(C)C)ccc2S1(=O)=O | -15.6 | 0.5 | -0.4 | 102.7* | 110.1* | 57.7 | ? | 104.6*
Cc1cccc(-c2ccc([C@H]3[C@@H](CO)N4CCCCN(S(=O)(=O)c5cccc(C)c5)C[C@H]34)cc2)c1 | -84.5* | · | 1.0 | 100.3* | 87.6 | 105.6* | 49.8* | 103.4*
COc1ccc(C#Cc2ccc([C@H]3[C@H](CO)N4CCCCN(C(=O)Nc5ccccc5F)C[C@@H]34)cc2)cc1 | -75.4 | · | -2.9 | 83.6 | · | · | · | ·
Cc1noc(C)c1S(=O)(=O)Nc1ccc2c(c1)C(=O)N([C@@H](C)CO)C[C@@H](C)[C@H](CN(C)Cc1ccc(Cl)c(Cl)c1)OCCCC[C@@H](C)O2 | -58.4 | · | -2.4 | ? | 87.0 | 104.1* | 57.3* | 105.3*
N#C[C@@H]1[C@H](c2ccc(C#Cc3ccc(F)cc3)cc2)[C@@H](CO)N1C(=O)Nc1ccc(F)cc1 | -46.7 | · | -1.9 | 90.3 | · | · | · | ·
CN(C)CC(=O)Nc1ccc2c(c1)[C@@H]1C[C@H](CC(=O)N3CCc4ccccc4C3)O[C@H](CO)[C@@H]1O2 | -6.6 | -1.6 | 2.9 | 3.0 | · | · | · | ·
CN1c2ccc(-c3ccccc3)cc2[C@@H]2[C@@H](CCN2C(=O)Cc2ccccc2)[C@@H]1CO | 10.3 | · | -1.8 | 101.8* | 103.1* | 110.8* | -14.7 | 105.6*
